Screening data from PubChem BioAssay.
Sampled rows, rich in hits. Any-hit rate of the full collection: about 4.1%.
MrgX1 ag: agonists of human MrgX1 receptor, primary screen, HEK293 cells, Fluo-4 calcium flux; Fluo-4 calcium fluorescence, agonist mode; active compounds read high; 310,000 compounds, 0.44% hits; B-score at 10 µM; Mas-related G-protein coupled receptor member X1 (Homo sapiens), Q96LB2;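 active = calcium response B-score plate-corrected fluorescence ratio at least 3 library SD, with starting fluorescence B-score inside 5 SD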
Target sequence (Q96LB2 whole entry, looked up): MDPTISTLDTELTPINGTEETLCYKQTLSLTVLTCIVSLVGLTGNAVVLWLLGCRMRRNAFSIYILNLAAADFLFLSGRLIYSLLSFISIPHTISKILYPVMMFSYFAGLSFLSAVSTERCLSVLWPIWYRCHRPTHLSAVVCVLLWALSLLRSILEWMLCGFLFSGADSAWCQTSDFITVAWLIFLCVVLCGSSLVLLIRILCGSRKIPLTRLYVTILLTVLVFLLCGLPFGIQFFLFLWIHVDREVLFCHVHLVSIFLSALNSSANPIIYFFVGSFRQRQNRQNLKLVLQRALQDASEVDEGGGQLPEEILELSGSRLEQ
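System: HEK293 cells stably expressing human MrgX1 receptor; Dosing: test compound in the initial addition of three; Schedule: overnight plating, then 30 min 37 °C plus 30 min room-temperature dye loading; Detection: kinetic calcium dye fluorescence, Fluo-4 NW; Controls: per-plate positive and negative controls for Z′ factor.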
RGS4 pot: RGS4 potentiators or activators, primary screen, cell-based, HEK293 M3R inducible RGS4, calcium flux. carbachol calcium flux Fluo4; active compounds read low. B-score at 10 µM. 310,000 compounds, 0.92% hits. AID 463111, 2010;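 active = B-score of the integrated calcium signal more than 4 SD below the library mean, with starting fluorescence not abnormally high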;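 note: negative B-score means reduced calcium response which marks RGS4 activation or potentiation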
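Material: M3R-expressing HEK293 line, RGS4 induced by doxycycline | Schedule: Overnight RGS4 induction, 30 min dye load 37 °C, 20 min compound RT | Measured by: Fluo4 fluorescence kinetic imaging of calcium | Read-out: Integrated calcium ratio converted to B score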
MrgX1 antagonist: antagonists of human MrgX1 receptor, primary screen, HEK293 cells, Fluo-4 calcium flux; Mas-related G-protein coupled receptor member X1 (Homo sapiens), Q96LB2; BAM8-22 antagonism; active compounds read low; B-score at 10 µM; 310,000 compounds, 1.3% hits;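 active = calcium-response B-score plate-corrected more than 3 library SD below zero, starting fluorescence within 5 deviations, no agonist response on first addition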;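 note: peak minus trough fluorescence over baseline after final BAM8-22 challenge near maximal dose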
MrgX1 PAM: positive allosteric modulators of MrgX1, primary screen, HEK293 cells, Fluo-4 calcium flux; Mas-related G-protein coupled receptor member X1 (Homo sapiens), Q96LB2; FDSS; active compounds read high; B-score at 10 µM; 310,000 compounds, 0.63% hits;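 active = plate-corrected calcium response at least 3 library SD above typical, normal starting fluorescence, not activating the receptor alone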;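 note: compound read alongside a low EC10 to EC30 dose of BAM8-22 agonist; peak minus trough fluorescence over baseline measured at the second addition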
Kir21 block: inhibitors of mouse Kir2.1 inward-rectifier potassium channel. Inward rectifier potassium channel 2 (Mus musculus), P35561. HEK293-Kir2.1, FluxOR thallium flux fluorescence; active compounds read low. B-score at 10 µM. 310,000 compounds, 0.85% hits;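 active = fluorescence ratio B-score at or below minus 3 SD of library scores, with starting-brightness B-score within 2 SD, cut at about -4.2 in these data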;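 note: channel flux triggered by added potassium and thallium sulfate stimulus; B-score of peak minus minimum fluorescence over baseline after thallium stimulus; more negative B-score means stronger Kir2.1 block with less thallium influx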
RGS4 inh: RGS4 inhibitors, primary screen, cell-based, HEK293 M3R inducible RGS4, calcium flux; Regulator of G-protein signaling 4 (Homo sapiens), P49798; Fluo-4 calcium flux; active compounds read high; triggered by carbachol at its EC20; B-score at 10 µM; 310,000 compounds, 0.45% hits; AID 463165, 2010;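 active = B-score, a plate-corrected calcium signal, over three deviations above library mean, with baseline fluorescence within five deviations of library mean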;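 note: RGS4 expression induced by doxycycline in cells with stable M3 receptor; B-score is computed from the integrated fluorescence ratio over baseline after carbachol; higher B-score means a larger calcium signal and so more RGS4 inhibition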
Target sequence (P49798 whole entry, looked up): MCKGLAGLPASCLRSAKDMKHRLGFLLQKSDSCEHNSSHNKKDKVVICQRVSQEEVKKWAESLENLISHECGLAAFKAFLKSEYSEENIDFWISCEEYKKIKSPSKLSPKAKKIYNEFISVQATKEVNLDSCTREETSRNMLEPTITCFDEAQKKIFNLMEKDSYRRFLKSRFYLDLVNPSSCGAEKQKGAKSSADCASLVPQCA
MrgX1 ag reconf: MrgX1 receptor agonists, duplicate retest, confirmation, HEK293 cells, Fluo-4 calcium flux; AID 602412, 2012; activation, % at 10 µM; Fluo-4 calcium fluorescence, FDSS; 600 compounds, 78% hits; shares compounds with MrgX1 ag;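 active = calcium signal rise, corrected for plate position, at least 3 library SD high, with starting brightness within 5 such deviations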
MrgX1 PAM conf: MrgX1 positive allosteric modulators, duplicate retest, confirmation, HEK293 cells, Fluo-4 calcium flux. shares compounds with MrgX1 PAM. Fluo-4 calcium fluorescence, FDSS. activation (ratio percentage), % at 10 µM. 1,200 compounds, 13% hits. AID 602413, 2012;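 active = ratio at least 3 SD above the weak peptide control, stable starting fluorescence, no direct agonism earlier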;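 note: compound followed by low BAM8-22 agonist challenge near EC20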
HEK293 Ca flux: nonspecific calcium signal in parental HEK293, confirmation, counter-screen for MrgX1 antagonist project, parental HEK293 cells, Fluo-4 calcium flux. shares compounds with MrgX1 antagonist. Fluo-4 calcium fluorescence, FDSS. fluorescence ratio F(max-min)/F0 at 10 µM. 4,000 compounds, 2% hits;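 active = duplicate-averaged calcium fluorescence ratio at least three times the standard deviation of buffer wells, a nonspecific response in parental cells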
HEK293 Ca counter: calcium response in parental HEK293 cells, primary screen, counter-screen for MrgX1 allosteric activator project, cell-based, Fluo-4 calcium flux, duplicate; 4,000 compounds, 0.4% hits; Fluo-4 fluorescence ratio; active compounds read high; fluorescence ratio F(max-min)/F0 at 10 µM; shares compounds with MrgX1 antagonist; AID 624114, 2012;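 active = calcium fluorescence ratio, averaged over duplicates, at least 3 SD of the buffer-well ratio, meaning a nonspecific response in receptor-free cells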;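 note: untransfected parental HEK293 lacking MrgX1 used as counterscreen for MrgX1 allosteric activators; fluorescence change taken during the second addition on a kinetic imager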
HEK293 Ca cntr2: calcium response in parental HEK293 cells, primary screen, counter-screen for MrgX1 agonist project, cell-based, Fluo-4 calcium flux, duplicate, agonist mode | fluorescence ratio F(max-min)/F0 at 10 µM | shares compounds with MrgX1 antagonist | 4,000 compounds, 8.7% hits | AID 624115, 2012 | Fluo-4 calcium fluorescence (FDSS); active compounds read high;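 active = calcium fluorescence ratio at least three times the spread of buffer wells, meaning a non-specific response in parental cells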
Active calls of the source: *; i = inactive; x = not tested or not shown.

SMILES	MrgX1 ag	RGS4 pot	MrgX1 antagonist	MrgX1 PAM	Kir21 block	RGS4 inh	MrgX1 ag reconf	MrgX1 PAM conf	HEK293 Ca flux	HEK293 Ca counter	HEK293 Ca cntr2
O=C(Nc1ccc2c(c1)OCO2)c1cc(-c2cccnc2)nc2ccccc12	i	i	i	i	-0.56	i	x	x	x	x	x
CCS(=O)(=O)N1CCC(C(=O)N2CCOCC2)CC1	i	i	i	i	0.05	i	x	x	x	x	x
O=C(Cc1ccc(Cl)cc1)NNC(=S)NC(=O)c1cccs1	122*	i	i	i	1.2	i	316%*	x	i	i	68*
Cc1ccc(-c2csc(NC(=O)c3ccccc3Cl)c2C(=O)O)cc1	i	i	i	6.6*	2	i	x	i	i	i	i
CCN1CCc2c(OCc3ccccc3)cccc2C1=O	i	i	i	11*	0.93	i	x	i	i	i	i
Cc1c(C(=O)N2CCN(C)CC2)oc2ccc(Br)cc12	i	i	i	i	-0.59	i	x	x	x	x	x
Cc1cc(C)nc(/N=C(\N)Nc2cccc(OCc3ccccc3)c2)n1	153*	i	i	i	-3.4	i	523%*	x	i	i	100*
CC(=O)Nc1ccc(NC(=O)CSc2nnc(-c3ccco3)n2Cc2ccco2)cc1	i	i	i	7*	-0.02	i	x	i	i	i	i
Cc1ccc(NS(=O)(=O)c2cccc(C(=O)NCc3ccccn3)c2)cc1	i	i	i	i	-0.02	i	x	x	x	x	x
C=CCSc1nc2ccccc2c(=O)n1Cc1ccccc1	i	i	i	i	-0.59	i	x	x	x	x	x
O=C(Cc1ccc(Cl)cc1Cl)OCC(=O)N1CCN(C(=O)c2ccco2)CC1	29*	i	i	i	1.3	i	i	x	i	i	i
CNc1nc(Sc2ccc(C)cc2)cc(C(F)(F)F)n1	i	i	i	15*	-0.55	i	x	16%*	i	i	i
Cc1ccccc1OCC(=O)Nc1ccccc1N1CCOCC1	i	i	i	6.8*	-7.9*	i	x	i	i	i	i
C/C(=N\Nc1ncnc2sc(C)c(C)c12)c1ccccn1	72*	i	i	i	-2	i	499%*	x	0.46*	i	101*
Cc1ccccc1C(=O)NNC(=S)NC(=O)c1ccccc1	159*	i	i	i	0.56	i	756%*	x	i	i	146*
COc1cccc(N/C(N)=N/c2nc(C(F)(F)F)cc(C(F)(F)F)n2)c1	i	i	i	10*	-1.3	i	x	i	i	i	i
COc1ccc(N2C(=S)NC3CS(=O)(=O)CC32)cc1 (centres undefined)	i	i	i	i	1.5	i	x	x	x	x	x
